Results: ChEMBL document CHEMBL5058577, “EUbOPEN Chemogenomics Library 2 (Multiplex)” (2022)

Test system: Fibroblast
Experiment: Multiplex assay against human fibroblast
Type: toxicity, cell-based
How it was run: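 Four dyes were applied at seeding to live cells: Hoechst33342, BioTracker Green Microtubule Cytoskeleton Dye, MitoTracker Red and Annexin V Alexa Fluor 680. Imaging after compound addition used a CQ1 microscope at 37°C and 5% CO2. CellPathfinder machine-learning gating then sorted cells into Hoechst high-intensity objects or normal cells, normal cells into healthy, pyknosed or fragmented nuclei, and pyknosed cells into mitotic or apoptotic, with tubulin, mitochondrial-mass and membrane-permeability phenotypes given as per cents of healthy-nucleus cells.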

[1] = 12 h, 1 µM, compound concentration 1 uM, replicate 1
[2] = 12 h, 1 µM, compound concentration 1 uM, replicate 2
[3] = 12 h, 10 µM, compound concentration 10 uM, replicate 1
[4] = 12 h, 10 µM, compound concentration 10 uM, replicate 2
[5] = 24 h, 1 µM, compound concentration 1 uM, replicate 1
[6] = 24 h, 1 µM, compound concentration 1 uM, replicate 2
[7] = 24 h, 10 µM, compound concentration 10 uM, replicate 1
[8] = 24 h, 10 µM, compound concentration 10 uM, replicate 2
[9] = 48 h, 1 µM, compound concentration 1 uM, replicate 1
[10] = 48 h, 1 µM, compound concentration 1 uM, replicate 2
[11] = 48 h, 10 µM, compound concentration 10 uM, replicate 1
[12] = 48 h, 10 µM, compound concentration 10 uM, replicate 2

SMILES: CN1CCN(c2cc(-c3ccccc3)nc(N)n2)CC1
- Population Apoptotic (%) [1]: 47%
- Population Fragmented Nuclei (%) [1]: 15%
- Population Healthy Nuclei (%) [1]: 68%
- Population Hoechst High Intensity Objects (%) [1]: 2%
- Population Membrane Permeable-Phenotype (%) [1]: 1%
- Population Mitochondria Different-Phenotype (%) [1]: 10%
- Population Mitotic Cells (%) [1]: 52%
- Population Normal (%) [1]: 97%
- Population Pyknosed Nuclei (%) [1]: 15%
- Population Tubulin-Different-Phenotype (%) [1]: 25%
- Total Cell Count [1]: 135
- Population Apoptotic (%) [2]: 37%
- Population Fragmented Nuclei (%) [2]: 28%
- Population Healthy Nuclei (%) [2]: 45%
- Population Hoechst High Intensity Objects (%) [2]: 5%
- Population Membrane Permeable-Phenotype (%) [2]: 11%
- Population Mitochondria Different-Phenotype (%) [2]: 11%
- Population Mitotic Cells (%) [2]: 62%
- Population Normal (%) [2]: 94%
- Population Pyknosed Nuclei (%) [2]: 26%
- Population Tubulin-Different-Phenotype (%) [2]: 66%
- Total Cell Count [2]: 97
- Population Apoptotic (%) [3]: 48%
- Population Fragmented Nuclei (%) [3]: 16%
- Population Healthy Nuclei (%) [3]: 67%
- Population Hoechst High Intensity Objects (%) [3]: 2%
- Population Membrane Permeable-Phenotype (%) [3]: 0%
- Population Mitochondria Different-Phenotype (%) [3]: 6%
- Population Mitotic Cells (%) [3]: 51%
- Population Normal (%) [3]: 97%
- Population Pyknosed Nuclei (%) [3]: 15%
- Population Tubulin-Different-Phenotype (%) [3]: 44%
- Total Cell Count [3]: 216
- Population Apoptotic (%) [4]: 36%
- Population Fragmented Nuclei (%) [4]: 40%
- Population Healthy Nuclei (%) [4]: 36%
- Population Hoechst High Intensity Objects (%) [4]: 7%
- Population Membrane Permeable-Phenotype (%) [4]: 10%
- Population Mitochondria Different-Phenotype (%) [4]: 12%
- Population Mitotic Cells (%) [4]: 64%
- Population Normal (%) [4]: 92%
- Population Pyknosed Nuclei (%) [4]: 22%
- Population Tubulin-Different-Phenotype (%) [4]: 67%
- Total Cell Count [4]: 118
- Population Apoptotic (%) [5]: 75%
- Population Fragmented Nuclei (%) [5]: 17%
- Population Healthy Nuclei (%) [5]: 65%
- Population Hoechst High Intensity Objects (%) [5]: 2%
- Population Membrane Permeable-Phenotype (%) [5]: 1%
- Population Mitochondria Different-Phenotype (%) [5]: 3%
- Population Mitotic Cells (%) [5]: 25%
- Population Normal (%) [5]: 97%
- Population Pyknosed Nuclei (%) [5]: 16%
- Population Tubulin-Different-Phenotype (%) [5]: 19%
- Total Cell Count [5]: 145
- Population Apoptotic (%) [6]: 47%
- Population Fragmented Nuclei (%) [6]: 36%
- Population Healthy Nuclei (%) [6]: 44%
- Population Membrane Permeable-Phenotype (%) [6]: 8%
- Population Mitochondria Different-Phenotype (%) [6]: 8%
- Population Mitotic Cells (%) [6]: 52%
- Population Pyknosed Nuclei (%) [6]: 18%
- Population Tubulin-Different-Phenotype (%) [6]: 50%
- Total Cell Count [6]: 106
- Population Apoptotic (%) [7]: 41%
- Population Fragmented Nuclei (%) [7]: 12%
- Population Healthy Nuclei (%) [7]: 70%
- Population Hoechst High Intensity Objects (%) [7]: 2%
- Population Membrane Permeable-Phenotype (%) [7]: 1%
- Population Mitochondria Different-Phenotype (%) [7]: 6%
- Population Mitotic Cells (%) [7]: 58%
- Population Normal (%) [7]: 97%
- Population Pyknosed Nuclei (%) [7]: 17%
- Population Tubulin-Different-Phenotype (%) [7]: 41%
- Total Cell Count [7]: 213
- Population Apoptotic (%) [8]: 29%
- Population Fragmented Nuclei (%) [8]: 33%
- Population Healthy Nuclei (%) [8]: 43%
- Population Membrane Permeable-Phenotype (%) [8]: 4%
- Population Mitotic Cells (%) [8]: 70%
- Population Pyknosed Nuclei (%) [8]: 23%
- Population Tubulin-Different-Phenotype (%) [8]: 64%
- Total Cell Count [8]: 107
- Population Apoptotic (%) [9]: 70%
- Population Fragmented Nuclei (%) [9]: 22%
- Population Healthy Nuclei (%) [9]: 62%
- Population Hoechst High Intensity Objects (%) [9]: 2%
- Population Membrane Permeable-Phenotype (%) [9]: 0%
- Population Mitochondria Different-Phenotype (%) [9]: 2%
- Population Mitotic Cells (%) [9]: 30%
- Population Normal (%) [9]: 97%
- Population Pyknosed Nuclei (%) [9]: 15%
- Population Tubulin-Different-Phenotype (%) [9]: 20%
- Total Cell Count [9]: 137
- Population Apoptotic (%) [10]: 50%
- Population Fragmented Nuclei (%) [10]: 36%
- Population Healthy Nuclei (%) [10]: 49%
- Population Hoechst High Intensity Objects (%) [10]: 3%
- Population Membrane Permeable-Phenotype (%) [10]: 2%
- Population Mitochondria Different-Phenotype (%) [10]: 6%
- Population Mitotic Cells (%) [10]: 50%
- Population Normal (%) [10]: 96%
- Population Pyknosed Nuclei (%) [10]: 14%
- Population Tubulin-Different-Phenotype (%) [10]: 54%
- Total Cell Count [10]: 101
- Population Apoptotic (%) [11]: 40%
- Population Fragmented Nuclei (%) [11]: 26%
- Population Healthy Nuclei (%) [11]: 58%
- Population Hoechst High Intensity Objects (%) [11]: 3%
- Population Membrane Permeable-Phenotype (%) [11]: 0%
- Population Mitochondria Different-Phenotype (%) [11]: 0%
- Population Mitotic Cells (%) [11]: 59%
- Population Normal (%) [11]: 96%
- Population Pyknosed Nuclei (%) [11]: 14%
- Population Tubulin-Different-Phenotype (%) [11]: 31%
- Total Cell Count [11]: 227
- Population Apoptotic (%) [12]: 66%
- Population Fragmented Nuclei (%) [12]: 50%
- Population Healthy Nuclei (%) [12]: 39%
- Population Membrane Permeable-Phenotype (%) [12]: 9%
- Population Mitochondria Different-Phenotype (%) [12]: 9%
- Population Mitotic Cells (%) [12]: 33%
- Population Pyknosed Nuclei (%) [12]: 10%
- Population Tubulin-Different-Phenotype (%) [12]: 60%
- Total Cell Count [12]: 114
